Assay results from ChEMBL document CHEMBL1127457, “Nonpeptide renin inhibitors with good intraduodenal bioavailability and efficacy in dog” (J Med Chem, 1994).

What was measured:
[1] = Average peak plasma concentration of compound after 1 mg/kg intravenous administration to Ferret
[2] = Average area under curve for compound at 1 mg/kg dose intravenous administration to Ferret; conditions: in vivo
[3] = Average peak plasma concentration of compound after 1 mg/kg intravenous administration to rat
[4] = Average area under curve at 10 mg/kg dose after intraduodenal administration to Ferret; conditions: in vivo
[5] = Oral bioavailability in rat; conditions: in vivo; for bioavailability: intraduodenal, 10 mg/kg
Homo sapiens = species on record: Homo sapiens; conditions: Liver, Microsome
[6] = Average peak plasma concentration of compound after 10 mg/kg intraduodenal administration to rat
[7] = Partition coefficient (logD6.5); conditions: octanol/water, pH 6.5
Renin [8] = target: T1, Renin (Rattus norvegicus, UniProt P08424); experiment: (§1) Tested in vitro for its ability to inhibit the rat plasma renin; type: functional, cell-free
T1 sequence (P08424 whole entry): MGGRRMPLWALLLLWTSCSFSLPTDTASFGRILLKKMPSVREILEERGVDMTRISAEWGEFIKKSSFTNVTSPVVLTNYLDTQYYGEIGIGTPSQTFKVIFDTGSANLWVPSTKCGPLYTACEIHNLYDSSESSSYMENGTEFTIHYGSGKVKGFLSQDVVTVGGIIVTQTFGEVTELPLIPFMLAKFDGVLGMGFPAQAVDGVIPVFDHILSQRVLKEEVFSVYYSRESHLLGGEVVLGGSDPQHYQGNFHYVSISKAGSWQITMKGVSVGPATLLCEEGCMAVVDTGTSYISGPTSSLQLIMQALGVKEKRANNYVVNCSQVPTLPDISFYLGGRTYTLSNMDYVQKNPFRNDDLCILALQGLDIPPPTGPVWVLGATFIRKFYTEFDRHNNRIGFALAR
In short: (§2)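 IC50 against renin in plasma from the named species (dog, ferret, human, rat); single determination in most cases.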

[9] = Average area under curve for the compound at 10 mg/kg dose after intraduodenal administration to rat; conditions: in vivo
[10] = target: Renin (Mustela putorius furo); experiment: Tested in vitro for its ability to inhibit the ferret plasma renin
[11] = Average peak plasma concentration of compound after 10 mg/kg intraduodenal administration to Ferret
Renin [12] = target: T2, Renin (Homo sapiens, UniProt P00797); experiment: Tested in vitro for its ability to inhibit the human plasma renin; type: cell-free; in short: as §2
T2 sequence (P00797 whole entry): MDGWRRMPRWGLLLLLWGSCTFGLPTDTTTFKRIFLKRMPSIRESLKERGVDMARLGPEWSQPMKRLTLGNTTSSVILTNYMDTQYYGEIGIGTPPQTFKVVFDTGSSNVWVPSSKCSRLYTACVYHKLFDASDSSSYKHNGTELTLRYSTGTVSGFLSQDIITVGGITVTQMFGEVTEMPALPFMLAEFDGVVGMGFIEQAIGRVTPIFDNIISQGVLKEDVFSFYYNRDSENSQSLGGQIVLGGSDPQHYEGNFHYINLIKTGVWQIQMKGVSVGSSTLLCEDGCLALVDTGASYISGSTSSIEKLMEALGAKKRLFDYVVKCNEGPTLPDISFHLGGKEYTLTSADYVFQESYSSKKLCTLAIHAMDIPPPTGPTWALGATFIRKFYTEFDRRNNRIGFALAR

[13] = Partition coefficient (logD7.4); conditions: octanol/water, pH 7.4
[14] = Oral bioavailability in ferret; conditions: in vivo
[15] = Average area under curve for the compound at 1 mg/kg dose after intravenous administration to rat; conditions: in vivo
Renin (Canis familiaris) [16] = experiment: Tested in vitro for its ability to inhibit the dog plasma renin
Canis familiaris [17] = experiment: Mean arterial pressure response following 10 mg/kg intraduodenal administration to salt depleted dog; conditions: in vivo, other
[18] = Average peak plasma concentration of compound after 1 mg/kg intravenous administration in salt depleted dog
Canis familiaris [19] = experiment: Mean arterial pressure response following 1 mg/kg intravenous administration to salt depleted dog; conditions: in vivo
[20] = Average area under curve at 10 mg/kg intraduodenal administration to salt depleted dog; conditions: in vivo
[21] = Average peak plasma concentration of compound at 10 mg/kg intraduodenal administration in salt depleted dog
[22] = Oral bioavailability in dog (salt depleted); conditions: in vivo
[23] = Average area under curve at 1 mg/kg intravenous administration to salt depleted dog; conditions: in vivo
Renin [24] = target: T1, Renin; experiment: as §1; type: cell-free; in short: as §2
[25] = target: Renin (Mustela putorius furo); experiment: Tested in vitro for its ability to inhibit the ferret plasma renin; remark: listed apart in the source
Renin (Canis familiaris) [26] = experiment: Tested in vitro for its ability to inhibit the dog plasma renin; remark: listed apart in the source
[27] = C(compound) was tested for percent […] bioavailability in rat; type: ADME, organism-based; conditions: in vivo, po
In short: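 Intraduodenal rather than oral dosing: 10 mg/kg id, plus a 1 mg/kg iv bolus. Plasma drug levels were measured by renin-inhibition bioassay, which counts active metabolites as parent. Level–time data were fitted to a biexponential decay model to give AUC. Bioavailability is the dose-corrected AUCid/AUCiv for each experiment, given as mean ± SD of the mean; n=3 unless noted.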

[28] = target: Renin (Mustela putorius furo); experiment: Tested in vitro for its ability to inhibit the ferret plasma renin; remark: listed apart in the source
Renin (Canis familiaris) [29] = experiment: Tested in vitro for its ability to inhibit the dog plasma renin; remark: listed apart in the source

Compound	Cmax ([1]; plasma) [ng/mL]	AUC [2] [ng·h/mL]	Cmax ([3]; plasma) [ng/mL]	AUC [4] [ng·h/mL]	bioavailability [5] [%]	Rate (nM min-1 (nM of cytochrome P450)-1) (Homo sapiens)	Cmax ([6]; plasma) [ng/mL]	logD [7]	AUC [9] [ng·h/mL]	IC50 [10] [nM]	Cmax ([11]; plasma) [ng/mL]	IC50 (Renin [12]) [nM]	logD [13]	bioavailability [14] [%]	AUC [15] [ng·h/mL]	IC50 (Renin (Canis familiaris) [16]) [nM]	IC50 (Renin [24]) [nM]	also measured
CCCC[C@H](N[C@@H](Cc1ccccc1)C(=O)N1CCC(OCOC)CC1)C(=O)N[C@@H](CC1CCCCC1)[C@@H](O)C[C@H](C(=O)NCc1ccccn1)C(C)C	10000	3030	6250	14100	21	3.52	4570	> 5	6870	1000	9120	12	> 5	46	3130	75	–	IC50 (Renin [8]): > 10000 nM
CCCC[C@H](N[C@@H](Cc1ccccc1)C(=O)N1CCC(OCOC)CC1)C(=O)N[C@@H](CC1CCCCC1)[C@@H](O)C[C@H](C(=O)NCCN1CCCCC1)C(C)C	3600	1680	1000	5680	15	4.52	360	> 5	570	–	3730	14	> 5	33	352	–	–	–
CCCC[C@H](N[C@@H](Cc1ccccc1)C(=O)N1CCC(OCOC)CC1)C(=O)N[C@@H](CC1CCCCC1)[C@@H](O)C[C@H](C(=O)NCCCN1CCOCC1)C(C)C	–	902	–	6800	36.3	4.14	–	3.9	235	–	–	–	–	75	66.7	–	–	Cmax ([1]; in vivo): 1550 ng/mL; Arterial pressure (Canis familiaris [17]): 10803 % mmHg min; Cmax ([18]; in vivo): 4700 ng/mL; Arterial pressure (Canis familiaris [19]): 8356 % mmHg min; Cmax ([6]; in vivo): 190 ng/mL; AUC [20]: 4000 ng·h/mL; Cmax ([21]; in vivo): 1260 ng/mL; bioavailability [22]: 57%; Cmax ([11]; in vivo): 4620 ng/mL; AUC [23]: 693 ng·h/mL
CCCC[C@H](N[C@@H](Cc1ccccc1)C(=O)N1CCC(OCOC)CC1)C(=O)N[C@@H](CC1CCCCC1)[C@@H](O)C[C@H](C(=O)NCc1ccncc1)C(C)C	–	–	2480	–	11	0.78	460	> 5	760	940	–	7.8	> 5	–	653	59	10000	–
CCCC[C@H](N[C@@H](Cc1ccccc1)C(=O)N1CCC(OCOC)CC1)C(=O)N[C@@H](CC1CCCCC1)[C@@H](O)C[C@H](C(=O)NCCN1CCCC1)C(C)C	3900	2750	1310	8220	> 25	–	> 480	> 5	> 850	–	5500	13	> 5	29	340	–	–	–
CCCC[C@H](N[C@@H](Cc1ccccc1)C(=O)N1CCC(OCOC)CC1)C(=O)N[C@@H](CC1CCCCC1)[C@@H](O)C[C@H](C(=O)NCCCn1ccnc1)C(C)C	–	–	–	–	–	–	–	–	–	330	–	–	–	–	–	24	7300	–
CCCC[C@H](N[C@@H](Cc1ccccc1)C(=O)N1CCC(OCOC)CC1)C(=O)N[C@@H](CC1CCCCC1)[C@@H](O)C[C@H](C(=O)NCCNc1noc(N)n1)C(C)C	320	71.3	–	54.8	–	–	–	4.07	–	–	110	3.8	4.11	7	–	–	–	–
CCCC[C@H](N[C@@H](Cc1ccccc1)C(=O)N1CCC(OCOC)CC1)C(=O)N[C@@H](CC1CCCCC1)[C@@H](O)C[C@H](C(=O)NCCc1ccccn1)C(C)C	–	–	–	–	–	–	–	–	–	510	–	9.4	–	–	–	33	7000	–
CCCC[C@H](O[C@@H](Cc1ccccc1)C(=O)N1CCC(OCOC)CC1)C(=O)N[C@@H](CC1CCCCC1)[C@@H](O)C[C@H](C(=O)NCCCN1CCOCC1)C(C)C	–	–	–	–	–	4.26	–	3.3	–	–	–	–	–	–	–	–	–	–
CCCC[C@H](N[C@@H](Cc1ccccc1)C(=O)N1CCC(OCOC)CC1)C(=O)N[C@@H](CC1CCCCC1)[C@@H](O)C[C@H](C(=O)NCCC[N+]1([O-])CCOCC1)C(C)C	1830	668	1130	1350	6	–	140	3.6	140	–	1180	4.3	3.6	20	212	–	–	Arterial pressure (Canis familiaris [17]): 6881 % mmHg min; Cmax ([18]; plasma): > 5530 ng/mL; Arterial pressure (Canis familiaris [19]): 3707 % mmHg min; AUC [20]: 1430 ng·h/mL; Cmax ([21]; plasma): 420 ng/mL; IC50 (Renin [8]): 6400 nM; bioavailability [22]: < 19%; IC50 [25]: 420 nM; IC50 (Renin (Canis familiaris) [26]): 19 nM; AUC [23]: > 732 ng·h/mL
CCCC[C@H](N[C@@H](Cc1ccccc1)C(=O)N1CCC(OCOC)CC1)C(=O)N[C@@H](CC1CCCCC1)[C@@H](O)C[C@H](C(=O)NCCN1CCOCC1)C(C)C	2840	1870	680	9750	–	3.71	910	> 5	1220	170	6500	3.9	> 5	51	242	14	3800	Arterial pressure (Canis familiaris [17]): 6449 % mmHg min; Cmax ([18]; plasma): 7000 ng/mL; Arterial pressure (Canis familiaris [19]): 2849 % mmHg min; AUC [20]: 6530 ng·h/mL; Cmax ([21]; plasma): 1830 ng/mL; bioavailability [22]: 52%; bioavailability [27]: 50%; AUC [23]: 1260 ng·h/mL
CCCC[C@H](N[C@@H](Cc1ccccc1)C(=O)N1CCC(OCOC)CC1)C(=O)N[C@@H](CC1CCCCC1)[C@@H](O)C[C@H](C(=O)NCC(C)(C)N1CCOCC1)C(C)C	2980	2630	340	16600	35	4.32	600	> 5	763	–	11500	9.1	> 5	63	215	–	2100	Arterial pressure (Canis familiaris [17]): 8525 % mmHg min; IC50 [28]: 120 nM; Cmax ([18]; plasma): 7560 ng/mL; Arterial pressure (Canis familiaris [19]): 7589 % mmHg min; AUC [20]: 6970 ng·h/mL; Cmax ([21]; plasma): 1600 ng/mL; bioavailability [22]: 37%; IC50 (Renin (Canis familiaris) [29]): 14 nM; AUC [23]: 1840 ng·h/mL
CCCC[C@H](N[C@@H](Cc1ccccc1)C(=O)N1CCC(OCOC)CC1)C(=O)N[C@@H](CC1CCCCC1)[C@@H](O)C[C@H](C(=O)NCc1ccccc1)C(C)C	–	–	–	–	7	–	–	> 5	1100	–	–	14	> 5	–	1540	–	–	Cmax ([3]; in vivo): 1660 ng/mL; Cmax ([6]; in vivo): 930 ng/mL
CCCC[C@H](N[C@@H](Cc1ccccc1)C(=O)N1CCC(OCOC)CC1)C(=O)N[C@@H](CC1CCCCC1)[C@@H](O)C[C@H](C(=O)NCc1cccnc1)C(C)C	–	827	–	> 8170	–	2.27	–	> 5	3670	–	–	–	> 5	> 98	228	–	–	Cmax ([1]; in vivo): 3480 ng/mL; Cmax ([3]; in vivo): 560 ng/mL; F ([5]; po): 160%; Cmax ([6]; in vivo): 2320 ng/mL; Cmax ([11]; in vivo): > 4920 ng/mL
